CHO parental Ca: counter-screen for OX1R antagonists: effect in parental CHO cells; hit rate 0.63% among 330,000; inhibition, % at 5.6 µM; parental CHO-K1, ATP-induced calcium, Fluo-8 fluorescence; AID 463079;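 active = inhibition above that plate's mean sample inhibition plus 3 SD, cut at about 26% in these data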
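Material: parental CHO cells / Compound: single nominal dose of 5.6 µM per compound / Signal: Fluo-8 fluorescence / Replicates: singlicate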
GPR7 antagonist: human neuropeptides B/W receptor 1 antagonism. AID 1861. P48145. inhibition, % at 4.4 µM. GPR7-expressing cells, fluorescence antagonist assay. hit rate 1.1% among 290,000; in the data active = inhibition above about 16%, passing the limit was not always enough;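 also: cells stimulated with the agonist NPW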
Target sequence (P48145 whole entry, looked up): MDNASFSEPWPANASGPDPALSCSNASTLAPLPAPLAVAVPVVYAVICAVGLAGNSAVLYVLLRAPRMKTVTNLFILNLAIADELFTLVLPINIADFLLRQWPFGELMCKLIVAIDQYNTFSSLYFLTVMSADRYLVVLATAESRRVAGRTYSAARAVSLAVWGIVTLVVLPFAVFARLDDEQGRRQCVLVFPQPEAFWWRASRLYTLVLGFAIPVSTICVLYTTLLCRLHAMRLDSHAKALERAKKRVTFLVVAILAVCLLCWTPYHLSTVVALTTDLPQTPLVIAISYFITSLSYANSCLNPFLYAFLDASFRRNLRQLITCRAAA
OX1R antag-1: blocks the human orexin 1 receptor. O43613. CHO/OX1R cells, Fluo-8 calcium fluorescence, orexin A. inhibition, % at 5 µM. hit rate 0.43% among 330,000. AID 434989;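 active = inhibition above its plate's threshold, mean inhibition of all tested compounds on the plate plus 3 SD, cut at about 37% in these data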
OX1R antag-2: blocks the human orexin 1 receptor; O43613; OX1R-expressing cells, FRET antagonist read-out; inhibition, % at 6.6 µM; hit rate 1.8% among 330,000; in the data active = inhibition mostly above about 38%, no sharp cut-off; inactive = mostly below about 40%
MPTP block: inhibitors of mitochondrial permeability transition pore; isolated mouse mitochondria, Ca2+ swelling absorbance, 30 min; inhibition, % at 10 µM; hit rate 1.4% among 360,000; AID 602449;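 active = inhibition of 50% or more, scaled per plate between neutral and stimulator controls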
GPR7 antag conf: human GPR7 antagonism, confirmation assay; shares compounds with GPR7 antagonist; GPR7-expressing cells, calcium fluorescence antagonist mode; inhibition, % at 4.4 µM; hit rate 52% among 2,400; in the data active = inhibition above about 24%;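 also: stimulated with the GPR7 agonist NPW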
MCHR1 antag: antagonizes human MCHR1, a GPR7 antagonist counter-screen. shares compounds with GPR7 antagonist. AID 2148. hit rate 62% among 2,400. inhibition, % at 4.4 µM. MCHR1-expressing cells, fluorescence antagonist assay; in the data active = inhibition above about 22%
Hits are given with their value; - = inactive; . = not tested or not shown. Only some compounds are listed: those with a hit (about 3.8% of all), similar ones and a draw of the others.

SMILES | CHO parental Ca | GPR7 antagonist | OX1R antag-1 | OX1R antag-2 | MPTP block | GPR7 antag conf | MCHR1 antag
CCOC(=O)c1c(NC(=O)c2cccnc2)sc(C(C)=O)c1C | - | 23 | - | - | - | - | -
S=C(NCc1ccccc1)NCc1cccc(Cl)c1 | . | - | . | . | - | . | .
O=C(CCN1CCc2ccccc2C1)c1ccc2c(c1)OCCO2 | - | 23 | - | - | - | - | 22
O=C(Oc1ccc2ccc(=O)oc2c1)c1ccco1 | - | - | - | - | - | . | .
CSc1nc(C)cc(SCC(=O)N/N=C/c2ccccc2)n1 | - | - | - | - | - | . | .
CCC(=O)c1ccc(OCC(O)Cn2c(C)nc3ccccc32)cc1 (configuration not stated) | - | 28 | - | - | - | - | 57
CCCc1cnc(NCCNCC(O)COc2ccc(Cl)c(Cl)c2)nc1 (configuration not stated) | - | 22.5 | - | - | - | 31.4 | 51.8
CC(=O)N1CN(C2CCCC2)Cc2c1sc1c2CCCC1 | - | 24 | - | - | - | - | -
CCOC(=O)C(C)On1c(-c2ccccc2)nc2ccc([N+](=O)[O-])cc21 (configuration not stated) | - | . | - | - | - | . | -
Cc1ccc(S(=O)(=O)NCCCNc2ccc([N+](=O)[O-])cc2)cc1 | - | 41 | - | - | - | 45 | 71
COc1ccc(CSc2nnnn2-c2ccc(C(N)=O)cc2)cc1[N+](=O)[O-] | - | 36 | - | - | - | - | 39
O=C(NC(=S)Nc1nc(-c2ccccc2)cs1)c1cccnc1 | - | - | - | - | - | . | .
CN(C)S(=O)(=O)N1CCC(Oc2ccc(C(=O)N3C[C@@H]4CCC[C@H]3C4)cc2)CC1 | - | - | - | - | - | . | .
O=C(CNC(=O)c1ccccc1F)Nc1ccccc1C(F)(F)F | - | - | - | - | - | . | .
COc1cccc(N=Cc2c(O)c3ccccc3oc2=O)c1 | - | 28 | - | - | - | - | 31
CCN1CCN(C(=O)c2ccc3c(c2)N(Cc2ccc(C)cc2)CCS3)CC1 | - | . | - | - | - | . | -
O=C(O)CCNS(=O)(=O)c1ccc2c(c1)OCCCO2 | - | - | - | - | - | . | .
COC(=O)c1cn[nH]c1NC(=S)Nc1ccccc1C | - | - | - | - | - | . | .
O=C(Cc1cccs1)Nc1nc(-c2ccc(F)c(F)c2)cs1 | - | - | - | - | - | . | .
CCN(CC(=O)Nc1ccc(Cl)c(C(F)(F)F)c1)CC(=O)NC1CCS(=O)(=O)C1 (configuration not stated) | - | - | - | - | - | . | .
Cc1sc(NC(=O)c2ccco2)c(C(c2cccnc2)N2CCN(CCO)CC2)c1C (configuration not stated) | - | - | - | - | - | . | .
CCCN(CC(=O)Nc1ccc(Cl)cc1Cl)C(=O)/C=C/c1cc(OC)ccc1OC | - | - | - | - | - | . | .
CC1=C(C(=O)N2CCOCC2)CC(CC(=O)NCc2cccc3ccccc23)C(=O)N1Cc1ccc(C(C)(C)C)cc1 (configuration not stated) | . | . | . | . | - | . | .
Cn1cc(C(=O)C(=O)N2CCCCC2)c2ccccc21 | . | . | . | . | - | . | .
Cc1ccc(S(=O)(=O)N(C)S(=O)(=O)c2ccc(C#N)cc2)cc1 | - | 25 | - | - | . | - | 25
SMILES | CHO parental Ca | GPR7 antagonist | OX1R antag-1 | OX1R antag-2 | MPTP block | GPR7 antag conf | MCHR1 antag
O=[N+]([O-])c1sccc1CS(=O)(=O)c1ccccc1 | - | - | - | 51 | - | . | .
Cc1ccc(N2CCOCC2)c2c1C(=O)c1ccccc1C2=O | - | - | - | - | - | . | .
Cc1cc2oc(=O)cc(CNc3ccccc3F)c2cc1O | - | 38 | - | - | - | 44 | 68
Cc1cc(C)nc(NN2C(=O)C=CC2=O)n1 | - | - | - | - | - | . | .
CCCCN(C(=O)C(C)Oc1ccc(Cl)cc1)c1c(N)n(CCCC)c(=O)[nH]c1=O (configuration not stated) | - | . | - | - | - | . | .
Cc1ccc(CSc2nnc(-c3cccc(S(=O)(=O)N4CCOCC4)c3)n2CC(C)C)cc1 | - | 35 | - | - | - | - | 25
CC(C)CNC(=O)c1cc2nc3c(c(C(F)(F)F)n2n1)CCc1ccccc1-3 | - | 22.1 | - | - | - | - | -
CCn1nc(C(C)C)cc1C(=O)N1CCCC(CO)(Cc2ccc(F)cc2F)C1 (configuration not stated) | - | 27.7 | - | 44.3 | - | - | 27.1
COc1ccc(NC(=O)CCOc2ccc(C)cc2)c(OC)c1 | - | - | - | - | - | . | .
